Autophagy mod = autophagy modulation, high-content screen; MEF GFP-LC3 puncta imaging; test concentration mostly 10 µM; calls only at 10 µM (by protocol); 190,000 compounds, 0.98% hits;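 active = percentage of spot-positive cells more than 3 SD above its plate mean, without a fluorescence outlier flag or 80% toxicity; inconclusive = no clear call, values can overlap the other calls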;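 note: spot-positive cell cutoff set from DMSO-treated cells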
HCT116 bCat-KO = beta-catenin-lacking colon tumor cell growth suppression; 140,000 compounds, 1.5% hits; AID 818; viability, % at 10 µM; HCT116 beta-catenin knockout viability, CellTiter-Glo, 60 h; stronger effect = lower value;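 active = viability at or under a set limit, the compound median less 4 SD, cut at about 6% in these data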;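 note: 0% = Hyamine 1622 control at 20 µM and 100% = untreated cell control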
Dynein transport = dynein cargo transport inhibition; 3617.4 mouse cells, GR-EGFP nuclear translocation imaging; test concentration mostly 20 µM; stimulated with dexamethasone, 1 µM; stronger effect = lower value; z-score, hits read low; 220,000 compounds, 0.47% hits; AID 1381;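 active = plate z-score of nuclear minus cytoplasmic receptor signal below a set negative limit, without overly bright fluorescence or cell loss, cut at about -3.5 in these data, passing the limit was not always enough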;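 note: z-score of nuclear minus cytoplasmic ring GR-EGFP intensity difference per well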
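Also added – dexamethasone, 1.0 µM final · Buffer or medium – tet-free, stripped-serum medium · Schedule – induction 48 h, compound 1 h, agonist 30 min · Detection – formaldehyde fixation, Hoechst nuclear stain, 10x automated fluorescence imaging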
PTEN del growth = suppresses growth of cells with PTEN deletion. HCT116 PTEN-null viability, CellTiter-Glo, 60 h; stronger effect = lower value. viability, % at 10 µM. 140,000 compounds, 1.2% hits;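 active = viability at or below a set limit, 4 SD under the median of all tested compounds, cut at about 3.7% in these data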;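 note: PTEN knockout HCT116 line with beta catenin targeted HCT116 as companion control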
SDO1 yeast rescue = restores growth of sdo1-depleted yeast | S. cerevisiae sdo1-depleted JHY4D growth rescue, OD600 30 h; stronger effect = higher value; pdr5 snq2 efflux-pump mutant strain | z-score at 10 µM | 140,000 compounds, 0.21% hits;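 active = z-score above 3 at both the 24 hr and the 30 hr optical density reads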;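 note: z-score against mean and SD of all compound wells on the same plate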
Dynein inh conf = dynein cargo transport inhibition, confirmation | shares compounds with Dynein transport | 3617.4 GR-EGFP nuclear translocation imaging, dexamethasone-induced | calls only at 20 µM | 1,000 compounds, 69% hits;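 active = inhibition of receptor movement into the nucleus at or above a set limit in both runs, with normal cell brightness and cell count; inconclusive = limit reached in only one run, brightness and count normal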;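 note: dexamethasone at 1 µM final in well for 30 min; nuclear minus cytoplasmic GR-EGFP mean intensity difference in channel 2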
An asterisk follows results filed as active; i = inactive; ? = inconclusive; . = no result given; + = active, no number. Sampled rows, rich in hits. Any-hit rate of the full collection: about 2.2%.

SMILES | Autophagy mod | HCT116 bCat-KO | Dynein transport | PTEN del growth | SDO1 yeast rescue | Dynein inh conf
O=C(CCl)c1ccc2c(c1)CCN2C(=O)C1CC1 | i | . | -4.8* | . | . | +
Cn1c(=NC(=O)c2ccco2)sc2ccccc21 | i | . | 0.29 | . | . | .
O=C(NCCCN1CCCCCC1)c1ccc2c(Cl)c3c(nc2c1)CCCC3 | i | . | -3.7* | . | . | +
O=C(O)/C=C\C(=O)NCc1cccnc1 | i | . | 0.48 | . | . | .
O=C(CN1CCCc2ccccc21)NC(=O)NC1CCCCC1 | i | . | -3.6 | . | . | i
Cc1cc(C)n(-c2cccc(CN(C)Cc3nc(-c4cnccn4)no3)c2)n1 | i | . | 2.1 | . | . | .
COC(=O)C1=C(C)N(c2ccc(S(N)(=O)=O)cc2)C(=O)C1 | i | 93 | -0.82 | 92 | 0.39 | .
Cc1ccc(C)c2nc3sc(C(=O)N4CCCc5ccccc54)c(N)c3cc12 | + | 64 | -7.1 | 76 | 0.01 | i
COc1ccccc1-c1nnc(Sc2nc([N+](=O)[O-])nn2C)o1 | i | 2.1* | -4.1* | 2.4* | -0.37 | +
O=S1(=O)C=C(Sc2nc3ccccc3s2)c2ccccc21 | + | 1.9* | -4.1* | 1.2* | -2.5 | +
COc1ccc(Nc2ncnc3c2cnn3-c2ccccc2)cc1OC | . | 91 | 0.35 | 102 | -0.87 | .
Cn1ncc(Oc2ccc([N+](=O)[O-])cc2)c(Cl)c1=O | . | . | 0.32 | . | . | .
Cc1ccc(-c2c3c(nc4sc(C(N)=O)c(N)c24)CCC3)cc1 | i | 61 | -0.83 | 46 | -1.7 | .
COc1ccc(C(=O)c2sc3nc(C)cc(-c4cccs4)c3c2N)cc1 | + | 86 | -7.8 | 74 | 0.28 | ?
CC(C)(C)N(Cc1ccccc1)C(=O)COC(=O)Cn1cnc2ccccc2c1=O | i | . | 0.14 | . | . | .
Cc1ccc(-n2c(SCC(=O)Nc3ccc4c(c3)OCCO4)nnc2-c2ccco2)cc1 | i | 91 | -0.24 | 92 | -0.16 | .
COC(=O)c1cccc(NC(=O)CCCOc2cccc(C)c2)c1 | i | 92 | 0.23 | 89 | 0.05 | .
N#CC1=C(N)Oc2cc(N)ccc2C1c1ccc(F)cc1 (centres undefined) | i | 72 | -0.74 | 64 | 0.08 | .
Cc1ccc(Oc2coc3cc(OC(=O)c4cccs4)ccc3c2=O)cc1 | i | 98 | 0.17 | 107 | -0.67 | .
O=C(CCN1Cc2ccccc2C1)c1ccc2c(c1)OCCO2 | i | 77 | -3.6* | 80 | 0.62 | ?
N#CC(C#N)=C1C=C2C=C(N3CCCCCC3)CCC2CC1 (centres undefined) | ? | 52 | -3.7* | 47 | -0.94 | +
CCOc1cc(CNCCCN2CCOCC2)cc(Br)c1OCc1ccccc1Cl | i | . | -5.1* | . | . | i
Cc1ccccc1-n1cc(CNC(=O)CCc2nnc(CCc3ccccc3)o2)cn1 | i | . | 1.8 | . | . | .
CC(C)N(C(=O)COC(=O)c1ccccc1C(=O)c1ccc(Cl)c([N+](=O)[O-])c1)C(C)C | i | . | -3.6* | . | . | i
O=C(NC1CCCCC1)C(c1cccnc1)N(C(=O)CCl)c1ccc(F)cc1 (centres undefined) | i | 4.2* | -4.4* | 3.0* | 0.12 | +
SMILES | Autophagy mod | HCT116 bCat-KO | Dynein transport | PTEN del growth | SDO1 yeast rescue | Dynein inh conf
CCOc1ccccc1C(=O)NCc1ccc2c(c1)OCO2 | i | 91 | 0.96 | 94 | -1.1 | .
CCOC(=O)c1cnc2c(N=Nc3ccccc3)c(N)nn2c1N | i | 86 | 0.66 | 95 | 0.17 | .
CCCCSC1=N/C(=C/c2ccsc2)C(=O)N1c1ccccc1 | i | 59 | 0.36 | 66 | -0.43 | .
Cc1cccc(CS(=O)(=O)c2nnc([C@H](Cc3ccccc3)NC(=O)OC(C)(C)C)o2)c1 | i | 1.4* | -4.9* | 1.4* | -2.4 | i
COCc1cc(C)nc(N)c1C#N | . | 92 | . | 98 | 1.4 | .
COc1ccc(-n2c(C)cc(C(=O)CCl)c2C)cc1 | + | . | -3.8* | . | . | +
Oc1c(Cl)cc(Cl)c2c1NCCC2 | i | 69 | -4.7* | 81 | -0.5 | i
CC[n+]1c(/C=C2\Sc3ccccc3N2C)ccc2cccc(C)c21 | ? | . | -8.5* | . | . | +
Cc1cc(C(=O)CN2C(=O)NC3(CCCCC3)C2=O)c(C)n1C | i | . | -0.48 | . | . | .
Cc1ccc(NC(=O)C(=Cc2ccc(C(=O)O)cc2)C(=O)Nc2ccc(C)cc2C)c(C)c1 | . | . | -6* | . | . | +
COc1ccc2cc(CN(CCCN3CCOCC3)Cc3nnnn3C3CCCC3)c(=O)[nH]c2c1 | i | 89 | 2.4 | 85 | -0.1 | .
Cc1ccc(S(=O)(=O)/N=C(\CCl)N2CCOCC2)cc1 | i | 54 | -3.8* | 57 | -0.53 | +
COC(=O)CS(=O)(=O)c1nnc([C@H](Cc2ccccc2)NC(=O)OC(C)(C)C)o1 | i | 98 | -3.9* | 91 | -0.33 | +
CCN(C(=O)c1nn(-c2ccc(OC)cc2)c(=O)c2c1c1ccccc1n2C)c1ccc(OC)cc1 | i | . | -0.59 | . | . | .
CCc1ccccc1NC(=O)CN(C)C(=O)Cn1ncc(Cl)c(Cl)c1=O | i | 1.8* | -3.7* | 1.8* | 1.3 | +
N#Cc1c(C(F)(F)F)cc(-c2ccccc2)nc1SCc1nc(N)nc(N2CCOCC2)n1 | + | 61 | -3.8 | 48 | -1.1 | +
CCOC(=O)C(=Cc1ccc(-n2cncn2)cc1)C(=O)OCC | i | . | -6.8* | . | . | +
CCOc1ccc(/C(O)=C2\C(=O)C(=O)N(CCOCCO)C2c2ccccc2OC)cc1 (centres undefined) | i | 79 | 0.14 | 89 | 1.4 | .
Cc1nc(COC(=O)c2cc(O)c3ccccc3c2O)cs1 | i | . | -3.6* | . | . | i
O=C(CSc1n[nH]c(-c2ccco2)n1)Nc1sc2c(c1C(=O)Nc1ccccc1)CCCC2 | i | 91 | -0.79 | 81 | -1.1 | .
CCSc1nc2ccccc2n1C(=O)/C=C\c1ccc(OC)c(OC)c1 | i | 1.7* | -4.3* | 6 | -0.61 | +
CCC(CC)C(=O)N=C1SC2CS(=O)(=O)CC2N1CCc1ccc(OC)cc1 (centres undefined) | i | 100 | -0.63 | 88 | -0.63 | .
CCOC(=O)c1c(NC(=O)/C=C/C(=O)O)sc(C)c1-c1ccc(Cl)cc1 | i | . | -8.2* | . | . | +
CC1CCN(c2ccc(C(=O)NCCc3ccccc3)cn2)CC1 | i | 96 | 0.28 | 94 | -1.7 | .
O=C(Nc1ccc(S(=O)(=O)N2CCCC2)cc1)c1ccc(CN2CCOCC2)cc1 | i | 18 | -0.085 | . | 0.8 | .
CC1CCN(CCCNC(=O)c2ccc3c(Cl)c4c(nc3c2)CCCC4)CC1 | . | . | -5* | . | . | +
